{"data": "Measurements pooled from the literature", "observed": "metabolic stability", "species": "rat", "matrix": "liver microsomes"}
{"SMILES": "COc1cc(-c2cc(C(C)=O)n3ccccc23)c(OC)cc1Cn1ccnc1", "conditions": "1 µM, pH 7.4", "half-life [min]": 94.3}
{"SMILES": "Cc1[nH]c(C)c(S(=O)(=O)Nc2ccc(C(F)(F)F)c(Cl)c2)c1C(=O)N(C)C", "half-life [min]": 5.7}
{"SMILES": "N#Cc1ccc(C[C@H](Nc2ncc(-c3ccc(F)cc3)o2)C(=O)N2CCc3ccccc32)cc1", "conditions": "10 µM, pH 7.4", "half-life [min]": 43}
{"SMILES": "C=CCn1c(=O)c2cnc(Nc3ccc(N4CCN(C)CC4)cc3)nc2n1-c1ccc2c(n1)[C@@](O)(CC)CC2", "half-life [min]": 79}
{"SMILES": "O=C1c2ccccc2C(=O)N1CCCN1CCN(C(c2ccc(F)cc2)c2ccc(F)cc2)CC1", "conditions": "100 ng/mL", "half-life [min]": 3.9}
{"SMILES": "N#Cc1ccc(C[C@H](NC(=O)c2cc3ccc(F)cc3[nH]2)C(=O)N2CCc3ccccc32)cc1", "conditions": "10 µM, pH 7.4", "half-life [min]": 105}
{"SMILES": "NCc1ccc(-c2nn(Cc3ccccc3)c3ccccc23)o1", "half-life [min]": 85}
{"SMILES": "O=C(Nc1ccc(OC(F)(F)Cl)cc1)c1cnc(N2CC[C@@H](O)C2)c(-c2ccn[nH]2)c1", "conditions": "1 µM, pH 7.4", "half-life [min]": 179}
{"SMILES": "COc1ccccc1Cn1nc(-c2ccc(CO)o2)c2ccccc21", "conditions": "1 µM, pH 7.4", "half-life [min]": 2}
{"SMILES": "CCN(CC)Cc1ccc2cc(COC(=O)Nc3ccc(C(=O)NO)cc3)ccc2c1", "conditions": "pH 7.4", "half-life [min]": 92.9}
{"SMILES": "N#Cc1ccc(C[C@H](Nc2nnc(-c3ccc(Br)cc3)o2)C(=O)N2CCc3ccccc32)cc1", "conditions": "10 µM, pH 7.4", "half-life [min]": 27}
{"SMILES": "COc1cnccc1Cn1nc(-c2ccc(CO)o2)c2ccccc21", "conditions": "1 µM, pH 7.4", "half-life [min]": 7}
{"SMILES": "N#Cc1ccc(C[C@H](Nc2nnc(-c3cccc(F)c3)s2)C(=O)N2CCc3ccccc32)cc1", "conditions": "10 µM, pH 7.4", "half-life [min]": 47}
{"SMILES": "OCc1ccc(-c2nn(Cc3ccncc3)c3ccccc23)o1", "conditions": "1 µM, pH 7.4", "half-life [min]": 12}
